Data taken from ChEMBL document CHEMBL1212932, “Nocapyrones A-D, gamma-pyrones from a Nocardiopsis strain isolated from the marine sponge Halichondria panicea” (2010).
The source made the active and inactive calls. The calls are words filed in the database; no cut-off is given here.

Legend:
HepG2 = test: Cytotoxicity against human HepG2 cells at 50 uM; assay type: functional
Summary of the method: (§1)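 Cells were treated with compound at 50 µM. The read-out was metabolic activity, and the value is given as the percent reduction in metabolic activity.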

NIH3T3 = test: Cytotoxicity against mouse NIH/3T3 cells at 50 uM; assay type: functional; summary of the method: as §1
Bacillus subtilis = test: Antimicrobial activity against Bacillus subtilis DSM 347; assay type: functional, organism-based
Erwinia amylovora = test: Antimicrobial activity against Erwinia amylovora DSM 50901; assay type: functional, organism-based
Escherichia coli = test: Antimicrobial activity against Escherichia coli K-12 DSM 498; assay type: functional, organism-based
Pseudomonas fluorescens = test: Antimicrobial activity against Pseudomonas fluorescens NCIMB 10586; assay type: functional, organism-based
Cutibacterium acnes = test: Antimicrobial activity against Propionibacterium acnes DSM 1897; assay type: functional, organism-based
Pseudomonas aeruginosa = test: Antimicrobial activity against Pseudomonas aeruginosa DSM 50071; assay type: functional, organism-based
Pseudomonas syringae = test: Antimicrobial activity against Pseudomonas syringae DSM 50252; assay type: functional, organism-based
Ralstonia solanacearum = test: Antimicrobial activity against Ralstonia solanacearum DSM 9544; assay type: functional, organism-based
[1] = test system: Staphylococcus epidermidis; test: Antimicrobial activity against Staphylococcus epidermidis DSM 20044; assay type: functional, organism-based
Mammaliicoccus lentus = test: Antimicrobial activity against Staphylococcus lentus DSM 6672; assay type: functional, organism-based
Xanthomonas campestris = test: Antimicrobial activity against Xanthomonas campestris DSM 2405; assay type: functional, organism-based
Candida albicans = test: Antimicrobial activity against Candida albicans DSM 6425; assay type: functional, organism-based
[2] = Inhibition of phosphodiesterase 4 by colorimetric assay
[3] = target: T1, Tyrosine-protein phosphatase non-receptor type 1 (Homo sapiens) (UniProt P18031); test: Inhibition of protein tyrosine phosphatase 1b by colorimetric assay
T1 sequence (whole entry): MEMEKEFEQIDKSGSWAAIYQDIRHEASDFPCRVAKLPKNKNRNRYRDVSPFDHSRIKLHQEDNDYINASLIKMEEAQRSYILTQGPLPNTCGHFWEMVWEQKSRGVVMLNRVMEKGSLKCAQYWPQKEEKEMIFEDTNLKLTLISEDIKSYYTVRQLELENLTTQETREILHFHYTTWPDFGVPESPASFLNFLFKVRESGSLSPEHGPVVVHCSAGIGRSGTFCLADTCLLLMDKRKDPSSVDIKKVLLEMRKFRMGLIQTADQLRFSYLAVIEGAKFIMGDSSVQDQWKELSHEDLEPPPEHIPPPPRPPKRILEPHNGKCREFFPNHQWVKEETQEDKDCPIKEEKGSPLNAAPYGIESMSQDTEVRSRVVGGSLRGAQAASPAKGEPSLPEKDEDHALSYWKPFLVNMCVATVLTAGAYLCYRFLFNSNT

[4] = target: Acetylcholinesterase (Homo sapiens) (UniProt P22303); test: Inhibition of acetylcholinesterase by colorimetric assay
Acetylcholinesterase (Homo sapiens), sequence (P22303 whole entry): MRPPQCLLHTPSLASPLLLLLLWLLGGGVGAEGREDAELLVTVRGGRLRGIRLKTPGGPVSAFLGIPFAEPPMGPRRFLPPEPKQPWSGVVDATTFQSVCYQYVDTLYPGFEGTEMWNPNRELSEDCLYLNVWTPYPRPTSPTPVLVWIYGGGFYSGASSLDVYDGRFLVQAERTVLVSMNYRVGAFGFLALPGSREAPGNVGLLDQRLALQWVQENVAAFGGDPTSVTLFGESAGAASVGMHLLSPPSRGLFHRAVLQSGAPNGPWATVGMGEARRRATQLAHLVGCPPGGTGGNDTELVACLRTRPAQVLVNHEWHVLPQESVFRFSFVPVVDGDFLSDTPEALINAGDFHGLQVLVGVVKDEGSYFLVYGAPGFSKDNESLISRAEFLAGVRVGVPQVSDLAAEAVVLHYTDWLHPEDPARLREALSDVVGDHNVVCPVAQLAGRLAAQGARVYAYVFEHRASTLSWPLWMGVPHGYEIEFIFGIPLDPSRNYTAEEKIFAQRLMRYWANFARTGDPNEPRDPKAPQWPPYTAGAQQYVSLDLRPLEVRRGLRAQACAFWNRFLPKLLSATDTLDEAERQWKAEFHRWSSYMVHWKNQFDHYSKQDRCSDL

[5] = target: Human immunodeficiency virus type 1 reverse transcriptase (Human immunodeficiency virus 1) (UniProt Q72547); test: Inhibition of HIV1 reverse transcriptase by ELISA
[6] = target: Glycogen synthase kinase-3 beta (Homo sapiens) (UniProt P49841); test: Inhibition of GSK3-beta
Glycogen synthase kinase-3 beta (Homo sapiens), sequence (P49841 whole entry, looked up): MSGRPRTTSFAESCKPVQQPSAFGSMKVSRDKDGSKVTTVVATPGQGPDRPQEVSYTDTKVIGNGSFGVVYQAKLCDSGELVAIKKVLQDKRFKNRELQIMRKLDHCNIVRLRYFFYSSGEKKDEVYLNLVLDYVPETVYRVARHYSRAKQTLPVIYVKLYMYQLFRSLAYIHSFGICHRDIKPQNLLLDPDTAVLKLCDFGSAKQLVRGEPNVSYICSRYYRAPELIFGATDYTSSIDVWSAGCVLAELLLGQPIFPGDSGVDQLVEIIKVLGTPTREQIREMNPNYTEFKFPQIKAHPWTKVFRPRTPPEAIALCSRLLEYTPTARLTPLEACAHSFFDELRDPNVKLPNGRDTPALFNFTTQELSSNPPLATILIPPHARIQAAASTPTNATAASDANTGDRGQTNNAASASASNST

SMILES	Activity (HepG2)	Activity (NIH3T3)	Activity (Bacillus subtilis)	Activity (Erwinia amylovora)	Activity (Escherichia coli)	Activity (Pseudomonas fluorescens)	Activity (Cutibacterium acnes)	Activity (Pseudomonas aeruginosa)	Activity (Pseudomonas syringae)	Activity (Ralstonia solanacearum)	Activity [1]	Activity (Mammaliicoccus lentus)	Activity (Xanthomonas campestris)	Activity (Candida albicans)	Activity [2]	Activity [3]	Activity [4]	Activity [5]	Activity [6]
COc1ccc(/C=c2/[nH]c(=O)/c(=C/C(C)C)[nH]c2=O)cc1	44%	64%	–	–	–	–	–	–	–	–	–	–	–	–	–	–	–	–	–
COc1oc(CCCCC(C)C)c(C)c(=O)c1C	–	–	inactive	inactive	inactive	inactive	inactive	inactive	inactive	inactive	inactive	inactive	inactive	inactive	inactive	inactive	inactive	inactive	inactive
COc1oc(CCCCC(C)(C)O)c(C)c(=O)c1C	–	–	inactive	inactive	inactive	inactive	inactive	inactive	inactive	inactive	inactive	inactive	inactive	inactive	inactive	inactive	inactive	inactive	inactive
